Screening results from PubChem BioAssay.
CXCR6 block – inhibitors of human CXCR6 receptor; CHO-K1 PathHunter CXCR6 beta-arrestin, luminescence; AID 602244; 0.36% of 360,000 active; inhibition, % at 20 µM; in the data active = inhibition above about 34%, passing the limit was not always enough;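 also: antagonist mode with CXCL16 agonist at 10 nM final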
Target sequence (O00574 whole entry, looked up): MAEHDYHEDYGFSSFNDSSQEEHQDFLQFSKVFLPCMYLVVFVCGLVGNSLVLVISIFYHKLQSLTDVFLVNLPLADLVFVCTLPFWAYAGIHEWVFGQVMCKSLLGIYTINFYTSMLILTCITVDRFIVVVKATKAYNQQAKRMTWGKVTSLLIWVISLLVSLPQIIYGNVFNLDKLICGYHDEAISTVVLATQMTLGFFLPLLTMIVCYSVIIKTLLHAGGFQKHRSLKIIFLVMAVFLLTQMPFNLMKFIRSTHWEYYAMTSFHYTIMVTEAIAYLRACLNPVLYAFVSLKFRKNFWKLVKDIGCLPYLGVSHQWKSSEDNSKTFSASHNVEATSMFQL
APJ agonist – APJ receptor agonism. P35414. CHO-K1 APJ PathHunter beta-arrestin, luminescence; 0% DMSO wells, 100% apelin. activation, % at 20 µM. 0.11% of 330,000 active. AID 2520;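 active = activation more than six SD over the plate average, tested at 20 µM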
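Test system: CHO-K1 APJ beta-arrestin complementation cell line. Amount: cell density 1000 per well. Controls: DMSO negative, 10 nM Apelin-13 positive. Signal: luminescent beta-gal fragment complementation, chemiluminescent substrate. Read-out basis: agonist-driven arrestin binding to APJ. Timing: compound stimulation 90 min at 25 °C, detection 60 min.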
APJ antag – blocks the human apelin receptor APJ. P35414. CHO-K1 APJ beta-arrestin complementation, luminescence. inhibition, % at 20 µM. 0.32% of 330,000 active. AID 2521;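 active = inhibition above about 40% at 20 µM, limit read from the data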;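 also: cells challenged with 10 nM apelin-13 agonist together with compound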
EBI2 block – antagonists of human EBI2 receptor | P32249 | EBI2 beta-arrestin recruitment, luminescence, 7a,25-OHC stimulated | inhibition, % at 5 µM | 0.81% of 360,000 active | AID 651636; in the data active = inhibition above about 38%;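 also: enzyme fragment complementation signal reports receptor beta-arrestin coupling in cells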
Target sequence (P32249 whole entry, looked up, the tested form may be a part): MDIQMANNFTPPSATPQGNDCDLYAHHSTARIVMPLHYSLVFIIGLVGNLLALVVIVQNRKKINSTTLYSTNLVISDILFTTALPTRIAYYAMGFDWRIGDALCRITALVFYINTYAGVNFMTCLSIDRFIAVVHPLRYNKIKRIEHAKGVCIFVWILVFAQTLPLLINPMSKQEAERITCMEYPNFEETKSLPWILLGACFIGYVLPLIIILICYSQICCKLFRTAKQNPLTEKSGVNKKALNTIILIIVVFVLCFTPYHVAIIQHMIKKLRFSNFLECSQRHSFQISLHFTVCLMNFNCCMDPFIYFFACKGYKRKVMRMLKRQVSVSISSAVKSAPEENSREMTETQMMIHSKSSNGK
CCR6 antag – blocks CCL20-driven beta-arrestin recruitment at human CCR6 | 0.49% of 340,000 active | AID 493098 | CHO-K1 CCR6 PathHunter beta-arrestin, luminescence, CCL20-stimulated | inhibition, % at 20 µM;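 active = compounds whose inhibition of the agonist-driven luminescence signal at 20 µM reaches about 50%, limit read from the data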;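 also: cells stimulated with CCL20 at 14 nM final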
APJ ag conf – APJ receptor agonism confirmation. AID 2764. shares compounds with APJ agonist. CHO-K1 APJ PathHunter beta-arrestin, luminescence. activation, % at 20 µM. 10% of 310 active;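 active = activation above 40%, taking the highest of four retests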
APJ antag confirm – APJ receptor antagonism confirmation; shares compounds with APJ antag; APJ beta-arrestin recruitment, luminescence, antagonist mode; inhibition, % at 20 µM; 66% of 950 active; AID 2766; in the data active = inhibition above about 50%
CXCR6 antag conf – confirmation of human CXCR6 receptor antagonists. shares compounds with CXCR6 block. 65% of 700 active. CHO-K1 CXCR6 PathHunter beta-arrestin, luminescence. AID 602409. inhibition, % at 20 µM;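 active = mean inhibition over four retests above 40%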;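 also: receptor stimulated with 10 nM CXCL16 agonist; beta-galactosidase fragment complementation upon beta-arrestin recruitment to receptor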
EBI2 conf – confirmation of human EBI2 receptor antagonists | shares compounds with EBI2 block | EBI2 beta-arrestin luminescence, 7a,25-OHC antagonism | inhibition, % at 5 µM | 29% of 2,400 active | AID 651997;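 active = inhibition of at least 50%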
EBI2 ag – EBI2 agonism counter-screen. EBI2-expressing cells, agonist mode, luminescence, 60 min; 0% vehicle, 100% 7α,25-dihydroxycholesterol control. 2,400 tested, under 10 active. shares compounds with EBI2 block. activation, % at 5 µM;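 active = activation of at least 50%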
bGal cs – counter-screen for EBI2 antagonists: E. coli beta-galactosidase inhibition; shares compounds with EBI2 block; purified beta-galactosidase, luminescent Galacton Star, 15 min; inhibition, % at 5 µM; 1% of 2,400 active; AID 652176;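 active = replicate-average signal at least 3 plate SD below neutral wells, shown as high inhibition, flagging enzyme-inhibiting false positives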;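 also: higher means stronger loss of beta-gal luminescence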
Of the large screens only hits and unclear results are named; the others gave an inactive call (follow-up assays come after a bar, where shown). Most compounds without a hit are left out; they make up all but 1.5% or so of the library.

C=C1C(=O)O[C@@H]2C[C@@H](C)[C@@H]3C=CC(=O)[C@@]3(C)[C@@H](OC(=O)CC(=O)O[C@H]3[C@@H]4C(=C)C(=O)O[C@@H]4C[C@@H](C)[C@@H]4C=CC(=O)[C@]43C)[C@H]12	CXCR6 block 92, APJ antag 83, EBI2 block 51, CCR6 antag 98 | APJ antag confirm 115 | CXCR6 antag conf 100
CNc1cc(Cl)c2nonc2c1[N+](=O)[O-]	CXCR6 block 100, EBI2 block 80, CCR6 antag 98 (no result: APJ agonist, APJ antag) | CXCR6 antag conf 103
COc1ccc(OCC(=O)N2CCN(CC3CC4C=CC3C4)CC2)cc1 (centres undefined)	EBI2 block 83 | EBI2 conf 56 | EBI2 ag inactive | bGal cs inactive
NC(Cc1ccc(Cl)cc1)c1csc(Nc2ncccn2)n1 (centres undefined)	none (no result: APJ agonist, APJ antag, CCR6 antag)
COCCCn1c(N)c(C(=O)OCCOC)c2nc3ccccc3nc21	none
Cc1cccc(C)c1-n1nnnc1C(c1cccs1)N1CCC(n2c(=O)[nH]c3ccccc32)CC1 (centres undefined)	none (no result: APJ agonist, APJ antag, CCR6 antag)
CC(C)CCn1c(N)c(C(=O)NCc2cccs2)c2nc3ccccc3nc21	APJ antag 55 | APJ antag confirm inactive
O=C(COC(=O)c1cc(Br)cc(Br)c1O)NC12CC3CC(CC(C3)C1)C2	none (no result: APJ agonist, APJ antag, CCR6 antag)
CCc1ccc(-c2nn(Cc3ccccc3)cc2C=O)cc1	none
CS(=O)(=O)N1Cc2ccccc2-n2nncc2C1	none (no result: APJ agonist, APJ antag)
COc1ccc(OC(=O)N(C)C[C@@H]2OCc3cnnn3CCCC(=O)N([C@@H](C)CO)C[C@H]2C)cc1	none (no result: APJ agonist, APJ antag, CCR6 antag)
COc1ccc(CCn2c(O)c(C=NCc3cccnc3)c(=O)[nH]c2=O)cc1OC	none
CCOC(=O)c1cc2ccccc2n1C1CCN(Cc2ccccc2)CC1	none (no result: APJ agonist, APJ antag, CCR6 antag)
Cc1cc([N+](=O)[O-])c(Cl)cc1NC(=O)C(C)C	none
CC(=O)Nc1ccc(S(=O)(=O)N2Cc3ccccc3-n3nncc3C2)cc1	none (no result: APJ agonist, APJ antag, CCR6 antag)
Cn1c(O)c(C2=NNC(c3ccc(Cl)cc3)C2)c(=O)n(C)c1=O (centres undefined)	CXCR6 block 34, CCR6 antag 56 | CXCR6 antag conf 112
COc1ccc(C(=O)C2CCCN(CCO)C2)c(C)c1 (centres undefined)	APJ antag 111 | APJ antag confirm inactive
CCOC(=O)[C@]12Cc3cc(Cl)ccc3[C@H]1N(C1CCCCC1)C(=O)c1cc(OC)ccc12	CXCR6 block 42, EBI2 block 77 (no result: APJ agonist, APJ antag, CCR6 antag) | CXCR6 antag conf 47
Cc1cccc(C)c1-n1nnnc1C(c1cccc2ccccc12)N1CCC(n2c(=O)[nH]c3ccccc32)CC1 (centres undefined)	EBI2 block 42 (no result: APJ agonist, APJ antag, CCR6 antag) | EBI2 conf inactive | EBI2 ag inactive | bGal cs inactive
NC1CCc2cc(O)c(O)cc2C1 (centres undefined)	none
NC1CC2CCCCC2CC1(O)c1ccccc1 (centres undefined)	none (no result: APJ agonist, APJ antag, CCR6 antag)
CCCCCCCCn1sccc1=O	CXCR6 block 99, EBI2 block 61, CCR6 antag 105 | CXCR6 antag conf 105
COC(=O)C1=C(C(=O)OC)SC2(S1)C(C(=O)OC)=C(C(=O)OC)Sc1c2ssc1=O	CXCR6 block 68, CCR6 antag 86 (no result: APJ agonist, APJ antag) | CXCR6 antag conf 56
COc1ccc(C2CC(c3c(O)n(CCc4ccccc4)c(=O)[nH]c3=O)=NN2)cc1OC (centres undefined)	CXCR6 block 90, CCR6 antag 104 | CXCR6 antag conf 104
COc1ccc(OC(=O)N(C)C[C@@H]2OCc3cnnn3CCCC(=O)N([C@H](C)CO)C[C@@H]2C)cc1	CXCR6 block 90 (no result: APJ agonist, APJ antag, CCR6 antag) | CXCR6 antag conf inactive
COC(=O)C1=C(c2ccc(F)cc2OCc2ccccc2)C[C@@H]2CC[C@H]1N2C(=O)N1CCC(O)(c2ccc(Cl)cc2)CC1	EBI2 block 52 | EBI2 conf inactive | EBI2 ag inactive | bGal cs inactive
CNc1ccc2oc(C[C@H]3O[C@@]4(CC[C@H]3C)O[C@H]([C@H](C)C(=O)c3ccc[nH]3)[C@H](C)C[C@H]4C)nc2c1C(=O)O	CXCR6 block 75, APJ antag 65, CCR6 antag 55 | APJ antag confirm 61 | CXCR6 antag conf 69
COc1cc(/C=C/[N+](=O)[O-])ccc1OC(=O)c1cccnc1	CXCR6 block 57, APJ antag 59, CCR6 antag 82 | APJ antag confirm 72 | CXCR6 antag conf 63
O=C1NCCCCC1(Cl)Cl	none (no result: APJ agonist, APJ antag)
O=C(OCc1ccccc1)N1CCC2CC1c1cc(N3Cc4ccccc4-n4nncc4C3)ccc12 (centres undefined)	none (no result: APJ agonist, APJ antag, CCR6 antag)
COc1ccc(-n2nnnc2C(c2cccs2)N2CCC3(CC2)C(=O)NCN3c2ccccc2)cc1 (centres undefined)	none (no result: APJ agonist, APJ antag, CCR6 antag)
COCCNC(=O)c1c(N)n(CCC(C)C)c2nc3ccccc3nc12	none
CCCCCn1c(NC(=O)c2ccco2)c(C(=O)OCC)c2nc3ccccc3nc21	APJ antag 49 | APJ antag confirm inactive
COC(=O)C1=C(c2ccc3ccccc3c2)C[C@@H]2CC[C@H]1N2C(=O)N1CCCCC1	none
Fc1ccc(NC(=S)N2Cc3ccccc3-n3nncc3C2)cc1	none (no result: APJ agonist, APJ antag, CCR6 antag)
CCC(C)(O)C(=O)OC1C(=O)OC2CC3C(C)=CC(O)C(O)C3(C)C3C4(O)OCC23C1C(C)C4O (centres undefined)	none (no result: APJ agonist, APJ antag, CCR6 antag)
CC1(C)C[C@H]2C=C(C=O)[C@]3(C=O)C[C@]3(C)[C@H]2C1	APJ agonist 31 | APJ ag conf inactive
CCOC(=O)c1c(NS(=O)(=O)c2ccccc2)n(CCCOC)c2nc3ccccc3nc12	APJ antag 50, CCR6 antag 60 | APJ antag confirm inactive
C=C1C(=O)O[C@@H]2C[C@@H](C)[C@@H]3C4OC4C(=O)[C@@]3(C)[C@@H](O)[C@H]12 (some centres undefined)	APJ antag 42 | APJ antag confirm inactive
